Bioassay records (PubChem BioAssay)
Hits are enriched below; roughly 2.3% of the tested compounds scored in any of these assays.
TRPC4 PAM: positive allosteric modulators of TRPC4, primary screen, cell-based, mouse TRPC4beta, HEK293 mu-opioid, Fluo-4 calcium; AID 2227, 2009; Short transient receptor potential channel 4 (Mus musculus), Q9QUQ5; B-score at 10 µM; DAMGO EC20, Fluo-4 Ca2+ flux; hits give high values; 310,000 tested, 0.42% active;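 active means B-score of calcium response area above 5 SD of library B-scores, with initial fluorescence ratio within 5 SD of library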
Target sequence (Q9QUQ5 whole entry, looked up): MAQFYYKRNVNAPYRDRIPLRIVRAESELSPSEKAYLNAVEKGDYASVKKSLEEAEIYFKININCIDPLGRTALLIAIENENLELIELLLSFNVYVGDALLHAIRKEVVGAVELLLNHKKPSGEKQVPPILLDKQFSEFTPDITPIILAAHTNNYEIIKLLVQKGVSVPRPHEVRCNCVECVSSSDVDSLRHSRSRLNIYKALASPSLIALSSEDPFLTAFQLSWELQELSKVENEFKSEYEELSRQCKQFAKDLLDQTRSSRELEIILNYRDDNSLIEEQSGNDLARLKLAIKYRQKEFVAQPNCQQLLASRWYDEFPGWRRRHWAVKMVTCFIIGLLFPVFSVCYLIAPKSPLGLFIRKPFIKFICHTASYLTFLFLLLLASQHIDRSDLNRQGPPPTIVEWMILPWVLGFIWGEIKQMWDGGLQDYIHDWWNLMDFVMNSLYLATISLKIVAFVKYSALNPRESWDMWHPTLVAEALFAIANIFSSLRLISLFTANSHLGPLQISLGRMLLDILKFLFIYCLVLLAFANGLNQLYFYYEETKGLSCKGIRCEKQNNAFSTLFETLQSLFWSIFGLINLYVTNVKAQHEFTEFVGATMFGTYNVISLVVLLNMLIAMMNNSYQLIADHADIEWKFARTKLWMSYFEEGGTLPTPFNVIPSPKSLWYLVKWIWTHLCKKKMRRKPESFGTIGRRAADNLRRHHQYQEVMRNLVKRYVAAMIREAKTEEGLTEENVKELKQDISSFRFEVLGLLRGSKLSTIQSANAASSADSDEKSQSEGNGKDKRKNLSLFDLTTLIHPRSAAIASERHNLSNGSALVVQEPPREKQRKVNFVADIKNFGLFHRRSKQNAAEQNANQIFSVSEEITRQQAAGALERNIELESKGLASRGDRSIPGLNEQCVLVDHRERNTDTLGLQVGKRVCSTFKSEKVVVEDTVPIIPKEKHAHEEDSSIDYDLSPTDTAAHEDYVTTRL
TRPC4 block: inhibitors of mouse TRPC4 channel, primary screen, Fluo4 calcium, HEK293 TRPC4beta/mu-opioid cells | B-score at 10 µM | 300,000 tested, 0.39% active | Short transient receptor potential channel 4 (Mus musculus), Q9QUQ5 | DAMGO-evoked Fluo4 calcium flux; hits give low values;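 active means B-score over 3 SD under the library average, no early fluorescence shift, positive overall ratio signal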
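Assay system: HEK293 cells with stable TRPC4beta plus mu-opioid receptor expression; Probe or stimulus: DAMGO in two steps, submaximal then maximal; Dosing: single-point compound dosing; Measured by: Fluo4 calcium-dye fluorescence, kinetic read; Read-out basis: B score from integrated Fluo4 fluorescence ratio.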
TRPC6 inh: mouse TRPC6 channel inhibitors, primary screen, cell-based, HEK293, membrane potential dye | Short transient receptor potential channel 6 (Mus musculus), Q61143 | ACh-evoked depolarization; hits give low values | B-score at 10 µM | 310,000 tested, 1.1% active;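 active means B-score under library mean minus 3 SD, initial fluorescence not abnormally high, positive integrated signal ratio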;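 further: B-score derived from integrated fluorescence ratio over the kinetic read; more negative B-score means stronger inhibition of depolarization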
TRPC4 agonist: activators of mouse TRPC4 channel, primary screen, Fluo4 calcium, HEK293 TRPC4beta/mu-opioid cells; AID 2237, 2010; Short transient receptor potential channel 4 (Mus musculus), Q9QUQ5; Fluo4 calcium fluorescence; hits give high values; B-score at 10 µM; 310,000 tested, 0.49% active;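 active means B-score above 5 SD of library B-scores, and initial fluorescence ratio not above library mean plus 5 SD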;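 further: positive B-score marks a calcium rise read as TRPC4 activation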
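Assay system: HEK293 stable line with TRPC4beta plus mu-opioid receptor. Times: dye 45 min RT, read 110 s. Measured by: kinetic Fluo4 calcium fluorescence. Measure: B score of integrated ratio. Controls: assay buffer as low control, maximal DAMGO as high control.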
TRPC6 activator: mouse TRPC6 channel activators, primary screen, cell-based, HEK293, membrane potential dye. 310,000 tested, 0.13% active. HEK293-TRPC6 membrane potential dye fluorescence; hits give high values. B-score at 10 µM;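 active means B-score of the integrated fluorescence ratio above library mean plus 3 SD, and starting fluorescence ratio within library mean plus 5 SD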;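 further: higher score means more depolarization so channel activation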
Numbers stand for hits.

Screening CN(C)CC/C=C1/c2ccc(F)cc2Sc2ccc(Cl)cc21 returned TRPC4 PAM inactive, TRPC4 block inactive, TRPC6 inh -5.8, TRPC4 agonist inactive and TRPC6 activator inactive.
For Cc1cc(Nc2cccc(Br)c2)c2ccccc2n1 the results were TRPC4 PAM inactive, TRPC4 block inactive, TRPC6 inh inactive, TRPC4 agonist inactive and TRPC6 activator inactive.
CC1CC(C)CN(CCCNC(=O)c2ccc(N3CCCC3=O)cc2)C1 (stereo not given) was read as TRPC4 PAM 25, TRPC4 block inactive, TRPC6 inh inactive, TRPC4 agonist inactive and TRPC6 activator inactive.
Cc1ccn2c(NC3CCCC3)c(-c3cccs3)nc2c1 was read as TRPC4 PAM inactive, TRPC4 block -6, TRPC6 inh inactive, TRPC4 agonist inactive and TRPC6 activator inactive.
For CCOC(=O)c1sc2nc(CC(=O)OC)nc(NCc3ccc(F)cc3)c2c1C the results were TRPC4 PAM inactive, TRPC4 block -9, TRPC6 inh inactive, TRPC4 agonist 98 and TRPC6 activator inactive.
CCCCN(C)CCNC(=S)Nc1ccc2nc(N3CCN(CC)CC3)cc(C)c2c1 was read as TRPC4 PAM 16, TRPC4 block inactive, TRPC6 inh inactive, TRPC4 agonist inactive and TRPC6 activator inactive.
`CSc1nnc(Cc2sc(-c3ccccc3)nc2-c2ccccc2)o1` gave TRPC4 PAM 20, TRPC4 block inactive, TRPC6 inh inactive, TRPC4 agonist inactive and TRPC6 activator inactive.
`CCOC(=O)c1cc2c(=O)n3ccccc3nc2n(CCOC)c1=NC(=O)C(C)(C)C` gave TRPC4 PAM inactive, TRPC4 block inactive, TRPC6 inh inactive, TRPC4 agonist 152 and TRPC6 activator inactive.
For CN(C)C(CNC(=O)c1cccs1)c1cccnc1 (stereo not given) the results were TRPC4 PAM inactive, TRPC4 block inactive, TRPC6 inh inactive, TRPC4 agonist inactive and TRPC6 activator inactive.
`Nc1c(C(=O)c2ccc(Cl)cc2)sc2nsc(SCCN3CCOCC3)c12` gave TRPC4 PAM inactive, TRPC4 block inactive, TRPC6 inh inactive, TRPC4 agonist inactive and TRPC6 activator inactive.
`Cn1c2ccccc2c(=O)c2ccc(C#CC3(N)CCCCC3)cc21` gave TRPC4 PAM inactive, TRPC4 block inactive, TRPC6 inh -8.6, TRPC4 agonist inactive and TRPC6 activator inactive.
COc1ccc(C(c2nnnn2C(C)(C)C)N2CCN(c3nc4ccccc4s3)CC2)cc1 (stereo not given) was read as TRPC4 PAM inactive, TRPC4 block inactive, TRPC6 inh inactive, TRPC4 agonist inactive and TRPC6 activator inactive.
`COc1cccc(-c2nc(CS(=O)(=O)CC(=O)NCCCN3CC(C)CC(C)C3)c(C)o2)c1` (stereo not given) gave TRPC4 PAM inactive, TRPC4 block inactive, TRPC6 inh inactive, TRPC4 agonist 65 and TRPC6 activator inactive.
CCOc1cc(N2CCOCC2)c(OCC)cc1NC(=O)CC12CC3CC(CC(C3)C1)C2 was read as TRPC4 PAM 10, TRPC4 block inactive, TRPC6 inh inactive, TRPC4 agonist inactive and TRPC6 activator inactive.
For CC1CN(C(=O)CCC(=O)NCc2ccccc2)c2ccccc2O1 (stereo not given) the results were TRPC4 PAM inactive, TRPC4 block inactive, TRPC6 inh inactive, TRPC4 agonist inactive and TRPC6 activator inactive.
CCOC(=O)C1(Cc2ccccc2)CCN(Cc2cn[nH]c2-c2ccccc2)CC1 was read as TRPC4 PAM inactive, TRPC4 block inactive, TRPC6 inh inactive, TRPC4 agonist 126 and TRPC6 activator inactive.
CCC(C)(C)n1nnnc1C(c1ccc(O)c(OC)c1)N1CCN(c2nc3ccccc3s2)CC1 (stereo not given) was read as TRPC4 PAM inactive, TRPC4 block inactive, TRPC6 inh inactive, TRPC4 agonist 58 and TRPC6 activator inactive.
`O=C(CSc1cccc2cccc(Cl)c12)NCc1cccs1` gave TRPC4 PAM inactive, TRPC4 block inactive, TRPC6 inh inactive, TRPC4 agonist inactive and TRPC6 activator inactive.
Screening Cc1ccc([N+](=O)[O-])cc1N=Nc1c(C)[nH]n(C(N)=S)c1=O returned TRPC4 PAM inactive, TRPC4 block inactive, TRPC6 inh inactive, TRPC4 agonist inactive and TRPC6 activator inactive.
For Cc1ccc(C)c(-c2nnc(NC(=O)Cc3ccccc3)o2)c1 the results were TRPC4 PAM inactive, TRPC4 block inactive, TRPC6 inh inactive, TRPC4 agonist inactive and TRPC6 activator inactive.
For O=C(CN(CCc1ccccc1)Cc1ccccc1)Oc1ccccc1P(=O)(O)O the results were TRPC4 PAM inactive, TRPC4 block inactive, TRPC6 inh inactive, TRPC4 agonist inactive and TRPC6 activator inactive.
Screening COc1ccc(-c2nnc(-c3cc4c(ccc5ccccc54)oc3=O)o2)cc1 returned TRPC4 PAM inactive, TRPC4 block inactive, TRPC6 inh inactive, TRPC4 agonist inactive and TRPC6 activator inactive.
For Cc1ccc(S(=O)(=O)Nc2cccc(C(=O)NCC(c3ccccc3)N(C)C)c2)cc1F (stereo not given) the results were TRPC4 PAM inactive, TRPC4 block -10, TRPC6 inh inactive, TRPC4 agonist 66 and TRPC6 activator inactive.
`S=C(NCCc1cnc[nH]1)NC1CCCC1` gave TRPC4 PAM inactive, TRPC4 block inactive, TRPC6 inh inactive, TRPC4 agonist 98 and TRPC6 activator inactive.
For Cc1cccc(Cc2c(C)nc3c(C(=O)NCc4ccco4)cnn3c2C)c1 the results were TRPC4 PAM 97, TRPC4 block inactive, TRPC6 inh inactive, TRPC4 agonist inactive and TRPC6 activator inactive.
`CC1(C)CC(=O)C(C=NCCN2CCN(C3CC(=O)N(c4ccc(F)cc4)C3=O)CC2)=C(O)C1` (stereo not given) gave TRPC4 PAM inactive, TRPC4 block inactive, TRPC6 inh inactive, TRPC4 agonist inactive and TRPC6 activator inactive.
`CC1CC(C)CN(CCCNC(=O)c2ccc3c(c2)NC(=O)CS3)C1` (stereo not given) gave TRPC4 PAM inactive, TRPC4 block inactive, TRPC6 inh inactive, TRPC4 agonist 69 and TRPC6 activator inactive.
CC(C)(CSc1ccccn1)NS(=O)(=O)c1ccccc1 was read as TRPC4 PAM inactive, TRPC4 block inactive, TRPC6 inh inactive, TRPC4 agonist inactive and TRPC6 activator inactive.
`O=C(C1=C[C@H](c2ccc(C(F)(F)F)cc2)C[C@H](OCCCCO)O1)N1CCOCC1` gave TRPC4 PAM inactive, TRPC4 block inactive, TRPC6 inh inactive, TRPC4 agonist 133 and TRPC6 activator inactive.
Screening Cc1cc(C)cc(NCc2cc3c(cc2[N+](=O)[O-])OCO3)c1 returned TRPC4 PAM inactive, TRPC4 block inactive, TRPC6 inh inactive, TRPC4 agonist inactive and TRPC6 activator inactive.
